The values below come from ChEMBL document CHEMBL3232859, “Absolute configuration of (13R)- and (13S)-labdane diterpenes coexisting in Ageratina jocotepecana” (2014).

Values after ≈ are worked out from the molar mass of the structure shown. Active and inactive are the calls of the source.

For one experiment, the system named is Escherichia coli. The experiment is described as follows: Antibacterial activity against Escherichia coli assessed as growth inhibition at 0.01 mg/uL after 18 hrs by agar diffusion method. Format: functional, organism-based. The method in brief: (§1)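 Single-concentration agar diffusion screen: 6 μL aliquots of ethanolic solutions of pure compounds (0.01 mg/μL) deposited on solidified agar; inhibition zone diameter measured after 18 h incubation at 37 °C.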
(A growth-free zone around the sample is the usual read-out of agar diffusion tests.)

The test system of the next experiment is Bacillus subtilis. In words: Antibacterial activity against Bacillus subtilis assessed as growth inhibition after 18 hrs by agar diffusion method. The format is functional. Put shortly: (§2)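 MIC by agar diffusion: ethanolic solutions, starting at a maximum of 0.01 mg/μL with successive 2-fold dilutions; 6 μL aliquots deposited on solidified agar; inhibition zone diameter read after 18 h incubation at 37 °C. Cefotaxime positive control, EtOH negative control.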

Another experiment concerns Klebsiella pneumoniae. In words: Antibacterial activity against Klebsiella pneumoniae assessed as growth inhibition at 0.01 mg/uL after 18 hrs by agar diffusion method. Format: functional, organism-based. Put shortly: as §1
Another experiment deals with Staphylococcus aureus. In words: Antibacterial activity against Staphylococcus aureus assessed as growth inhibition after 18 hrs by agar diffusion method. Format: functional. Put shortly: as §2

Regarding `CC1=CC[C@H]2C(C)(C)CCC[C@]2(C)[C@H]1CC/C(C)=C\C(=O)O`, the “growth inhibition (GI)” value in the experiment on Escherichia coli and with Klebsiella pneumoniae was “inactive” throughout. For the same compound, the results for the MIC in the experiment on Bacillus subtilis and with Staphylococcus aureus were 1000 µg/mL (≈ 3.28 mM) and 10000 µg/mL (≈ 32.8 mM), respectively.
Regarding `CC1=CC[C@H]2C(C)(C)CCC[C@]2(C)[C@H]1CC[C@H](C)CC(=O)O`, the “growth inhibition (GI)” value with Escherichia coli and in the experiment with Klebsiella pneumoniae was “inactive” throughout. The MIC in the experiment with Bacillus subtilis was determined as 150 µg/mL (≈ 0.489 mM); in the experiment on Staphylococcus aureus, 780 µg/mL (≈ 2.54 mM).
Regarding `CO/N=C(\C(=O)N[C@@H]1C(=O)N2C(C(=O)O)=C(COC(C)=O)CS[C@H]12)c1csc(N)n1` [CEFOTAXIME], the minimum inhibitory concentration (MIC) came to 12500 µg/mL (≈ 27.4 mM) in the experiment on Bacillus subtilis and 130 µg/mL (≈ 0.285 mM) with Staphylococcus aureus.
`C[C@H](CC[C@@H]1[C@@]2(C)CCCC(C)(C)[C@@H]2CC[C@@]1(C)O)CC(=O)O`: the “growth inhibition (GI)” value in the experiment on Escherichia coli and with Klebsiella pneumoniae was “inactive” in each case. Further, the minimum inhibitory concentration (MIC) with Bacillus subtilis turned out to be 1560 µg/mL (≈ 4.81 mM); in the experiment with Staphylococcus aureus it was 2340 µg/mL (≈ 7.21 mM).

For orientation: MIC means the smallest concentration in the dilution series that meets the test's criterion for growth inhibition.
